The values below come from ChEMBL document CHEMBL1125612, “Synthesis and biological activity of D3-trishomocubyl-4-amines” (J Med Chem, 1991).

Series [1] has as its system Mus musculus. The series can be described thus: Anti-oxotremorine activity (anticholinergic property) and reduction of salivation in mice at a dose of 30 mg/kg. It counts as functional. Put shortly: (§1)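 Male CD-1 mice, food-deprived 18 h, with water ad libitum except during observation. Groups of 10 received oral treatment in 1% tragacanth at 10 mL/kg. Test agents were dosed at 100, 30 or 10 mg/kg; the reference standard or vehicle was given instead where used. Oxotremorine 0.4 mg/kg i.p. followed 30 min later. Tremor and salivation were each scored 0-3 at 10, 20 and 30 min, reported as mean score ± SEM.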

The species entered for series [2] is Mus musculus. The series is described as follows: Anticataleptic activity for reversing the reserpine-induced catalepsy in mice. In kind it is functional. Put shortly: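 Male CD-1 mice fasted 18 h, given reserpine 5 mg/kg i.p. 4 h before oral compound (1% tragacanth, 10 mL/kg; 100, 30, 10 mg/kg; groups of five).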
For series [3], the system named is Mus musculus. The series is described as follows: Anti-oxotremorine activity (anticholinergic property) and reduction of tremor in mice at a dose of 30 mg/kg. In kind it is functional. Put shortly: as §1
The nature of series [4]: Acute toxicity in mice (24 hours). In kind it is organism-based. To be noted: mouse, in vivo.
Series [5] has as its system Mus musculus. The series is described as follows: Anti-oxotremorine activity (anticholinergic property) and reduction of salivation in mice at a dose of 10 mg/kg. It counts as functional. Put shortly: (§2)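 Male CD-1 mice, food withheld 18 h, water ad libitum except during observation. Compound in 1% tragacanth given orally (10 mL/kg) to groups of 10 at 100, 30 or 10 mg/kg. Oxotremorine 0.4 mg/kg i.p. 30 min later. Salivation and tremor each scored 0-3 at 10, 20 and 30 min after oxotremorine. Mean score ±SEM.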

For series [6], the system named is Mus musculus. The series is described as follows: Anti-oxotremorine activity (anticholinergic property) and reduction of tremor in mice at a dose of 10 mg/kg. It counts as functional. Put shortly:
as §2

The subject of series [7] is Mus musculus. The series is described as follows: Anti-oxotremorine activity (anticholinergic property) and reduction of salivation in mice at a dose of 100 mg/kg. In kind it is functional. Put shortly: as §2
Series [8] deals with Mus musculus. The series is described as follows: Anti-oxotremorine activity (anticholinergic property) and reduction of tremor in mice at a dose of 100 mg/kg. In kind it is functional. Put shortly: as §2
Series [9] has as its system Mus musculus. The series can be described thus: Anti-oxotremorine activity (anticholinergic property) and reduction of salivation in mice at a dose of 3 mg/kg. It counts as functional.
Series [10] has as its system Mus musculus. The series can be described thus: Anti-oxotremorine activity (anticholinergic property) and reduction of tremor in mice at a dose of 3 mg/kg. In kind it is functional.

The term ED50 denotes the dose at which the effect has come halfway, by size or by number of responders. A word on the LD50: it is the dose at which mortality reaches 50%. Low readings indicate a more toxic substance, high ones a less toxic substance. With `CC12C3CC4C5C[C@H]([C@H](C53)[C@@H]1NCCc1ccccc1)[C@@H]42` (stereo not given in full), the Mean score in series [1] and in series [3] was 1.3 in each case. Further, the ED50 in series [2] was found to be 150 mg/kg. This molecule displayed a median lethal dose (LD50) at 24 h in series [4] greater than 1000 mg/kg.
On to `CC12C3CC4C5C[C@H]([C@H](C53)[C@@H]1NCc1ccccc1)[C@@H]42` (stereo not given in full), for which the Mean score in series [1] and in series [3] was 1.5 each time. Moreover, in series [2], the ED50 worked out at 34 mg/kg. This molecule registered an LD50 at 24 h in [4] greater than 1000 mg/kg.
For `N[C@H]1[C@H]2C3C4C[C@H]2[C@H]2C4CC3C21c1ccccc1` (stereo not given in full), the Mean score in [1] turned out to be 1.2; in series [3], 1.6. The ED50 in [2] came out at 16 mg/kg. This molecule returned an LD50 at 24 h in series [4] of 681 mg/kg.
Regarding `CCN[C@H]1[C@H]2C3C4C[C@H]2[C@H]2C4CC3C21c1ccccc1` (stereo not given in full), the Mean score in series [5] was determined as 1; in [6], 1.3. The ED50 in series [2] amounted to 14 mg/kg. The molecule also came in with an LD50 at 24 h in [4] of 261 mg/kg.
As to `CCCCN[C@H]1[C@H]2C3C4C[C@H]2[C@H]2C4CC3C21C` (stereo not given in full), the Mean score in [5] and in [6] was 1.2 throughout. The ED50 in series [2] was determined as 15 mg/kg. For the same molecule, the median lethal dose (LD50) at 24 h in series [4] came out at 150 mg/kg.
As for `NC12CC3CC(CC(C3)C1)C2` [AMANTADINE], the Mean score is 1.1 in series [7] and 1.7 in series [8]. In addition, the 50% effective dose (ED50) in [2] was 17 mg/kg.
On to `CN1[C@@H]2CC[C@H]1C[C@@H](OC(=O)C(CO)c1ccccc1)C2` (stereo not given in full) [ATROPINE], for which the Mean score in series [9] turned out to be 0; in series [10], 0.5.
